The target of one experiment is Sigma 2 receptor. The experiment is described as follows: Inhibitory activity against opioid sigma 2 receptor in rat cerebral cortex using [3H]DTG (+300 nM (+)pentazocine) as radio ligand at pH 7.5 for 120 min at 22 degree C. In kind it is tissue-based.
The next experiment has as its system MRC5. The experiment is described as follows: Cytotoxicity against a human diploid embryonic lung cell line (MRC-5 cells) using the colorimetric MTT assay. In kind it is functional. The gist of the method: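 MRC-5 human embryonic lung cells were exposed to the compounds, and viability was read by colorimetric MTT assay. The read-out is the CC50.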
Experiment [1] has as its target Sigma non-opioid intracellular receptor 1 (Cavia porcellus) (UniProt Q60492). The experiment is described as follows: Selectivity index against opioid receptor sigma 1 versus cytotoxicity to that of inhibitory concentration.

A value given as a limit tells only on which side of the number the result lay.

Chain of Sigma non-opioid intracellular receptor 1 (Cavia porcellus) (Q60492 whole entry, looked up): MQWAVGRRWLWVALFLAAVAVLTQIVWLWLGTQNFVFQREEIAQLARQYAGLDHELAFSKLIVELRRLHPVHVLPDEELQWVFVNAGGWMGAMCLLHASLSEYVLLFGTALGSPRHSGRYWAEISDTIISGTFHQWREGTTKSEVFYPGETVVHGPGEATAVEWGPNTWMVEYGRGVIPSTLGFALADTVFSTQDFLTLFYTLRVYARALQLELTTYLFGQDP

Usually IC50 stands for the point on the concentration scale where inhibition reaches its midpoint. Read a high IC50 as weaker potency in that assay. The term CC50 denotes the concentration giving 50% cytotoxicity. Low readings indicate harm at low concentration, high ones better tolerance by the cells. As to `CN(CCCCCN1C(=O)[C@@H]2Cc3ccccc3CN2C1=O)Cc1ccccc1`, at Sigma 2 receptor, the IC50 turned out to be 81 nM. Further, in the experiment with MRC5, it took 101 µM to reach half-maximal cytotoxicity (CC50). This compound yielded an IS in experiment [1] of 20200. As for `CN(CCCCCc1ccccc1)CCN1C(=O)[C@@H]2Cc3ccccc3CN2C1=O`, on Sigma 2 receptor, the half-inhibitory concentration (IC50) was over 1000 nM.

Consider `CN(CCCCN1C(=O)[C@@H]2Cc3ccccc3CN2C1=O)Cc1ccccc1`, for which the IC50 on Sigma 2 receptor was over 100 nM. The compound `O=C1[C@@H]2Cc3ccccc3CN2C(=O)N1CCCNCCCCc1ccccc1` gave a CC50 in the experiment on MRC5 of 31 µM. This compound registered an IS in experiment [1] of 2950.

Consider `CN(CCN1C(=O)[C@@H]2Cc3ccccc3CN2C1=O)Cc1ccccc1`, for which it took 972 nM to reach half-maximal inhibition on Sigma 2 receptor (IC50). In addition, the CC50 in the experiment with MRC5 amounted to 107 µM. Besides, the IS in experiment [1] was 23800.

As for `CN(CCCc1ccccc1)CCN1C(=O)[C@@H]2Cc3ccccc3CN2C1=O`, the CC50 with MRC5 came to 136 µM. In addition, the IS in experiment [1] came out at 10000. On Sigma 2 receptor, `CN(CCCN1C(=O)[C@@H]2Cc3ccccc3CN2C1=O)CCc1ccccc1` had an IC50 of 21 nM. Regarding `O=C1[C@@H]2Cc3ccccc3CN2C(=O)N1CCCNCc1ccccc1`, the IC50 against Sigma 2 receptor is over 1000 nM. For `CN(CCCCc1ccccc1)CCN1C(=O)[C@@H]2Cc3ccccc3CN2C1=O`, half-maximal inhibition at Sigma 2 receptor (IC50) was put at 358 nM. Turning to `CN(CCCN1C(=O)[C@@H]2Cc3ccccc3CN2C1=O)Cc1ccccc1`, inhibition on Sigma 2 receptor was half-maximal at 502 nM (IC50). The compound also gave a CC50 in the experiment on MRC5 of 196 µM.

The compound `CN(CCCCN1C(=O)[C@@H]2Cc3ccccc3CN2C1=O)CCc1ccccc1` registered a CC50 in the experiment with MRC5 of 106 µM. Further, the IS in experiment [1] was determined as 10700. Consider `O=C1[C@@H]2Cc3ccccc3CN2C(=O)N1CCN1CCCCC1`, for which the half-inhibitory concentration (IC50) at Sigma 2 receptor is over 1000 nM.

These data come from ChEMBL document CHEMBL1140401, “Synthesis and pharmacological evaluation of Tic-hydantoin derivatives as selective sigma1 ligands. Part 2” (Bioorg Med Chem Lett, 2005).
